Laboratory results: ChEMBL document CHEMBL1145123, “Trisubstituted acridine derivatives as potent and selective telomerase inhibitors” (J Med Chem, 2003)

Experiments:
[1] = Cytotoxicity against ovarian carcinoma A2780 cell lines; format: functional, cell-based; settings: Homo sapiens
In short: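 SRB assay. Cells were seeded at 3000–6000 per well and attached overnight. Salts dissolved in water at 500 μM were added in quadruplicate at 0.05, 0.25, 1, 5 and 25 μM final for 96 h. Cells were then fixed with cold 10% TCA and stained with 0.4% SRB. A540 was expressed as % of untreated control, and IC50 was derived.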

[2] = […]; format: functional, cell-based; settings: Homo sapiens, A-431
[3] = target: Telomerase reverse transcriptase (Homo sapiens, UniProt O14746); assay: Inhibitory activity against human telomerase
Telomerase reverse transcriptase, sequence (O14746 whole entry): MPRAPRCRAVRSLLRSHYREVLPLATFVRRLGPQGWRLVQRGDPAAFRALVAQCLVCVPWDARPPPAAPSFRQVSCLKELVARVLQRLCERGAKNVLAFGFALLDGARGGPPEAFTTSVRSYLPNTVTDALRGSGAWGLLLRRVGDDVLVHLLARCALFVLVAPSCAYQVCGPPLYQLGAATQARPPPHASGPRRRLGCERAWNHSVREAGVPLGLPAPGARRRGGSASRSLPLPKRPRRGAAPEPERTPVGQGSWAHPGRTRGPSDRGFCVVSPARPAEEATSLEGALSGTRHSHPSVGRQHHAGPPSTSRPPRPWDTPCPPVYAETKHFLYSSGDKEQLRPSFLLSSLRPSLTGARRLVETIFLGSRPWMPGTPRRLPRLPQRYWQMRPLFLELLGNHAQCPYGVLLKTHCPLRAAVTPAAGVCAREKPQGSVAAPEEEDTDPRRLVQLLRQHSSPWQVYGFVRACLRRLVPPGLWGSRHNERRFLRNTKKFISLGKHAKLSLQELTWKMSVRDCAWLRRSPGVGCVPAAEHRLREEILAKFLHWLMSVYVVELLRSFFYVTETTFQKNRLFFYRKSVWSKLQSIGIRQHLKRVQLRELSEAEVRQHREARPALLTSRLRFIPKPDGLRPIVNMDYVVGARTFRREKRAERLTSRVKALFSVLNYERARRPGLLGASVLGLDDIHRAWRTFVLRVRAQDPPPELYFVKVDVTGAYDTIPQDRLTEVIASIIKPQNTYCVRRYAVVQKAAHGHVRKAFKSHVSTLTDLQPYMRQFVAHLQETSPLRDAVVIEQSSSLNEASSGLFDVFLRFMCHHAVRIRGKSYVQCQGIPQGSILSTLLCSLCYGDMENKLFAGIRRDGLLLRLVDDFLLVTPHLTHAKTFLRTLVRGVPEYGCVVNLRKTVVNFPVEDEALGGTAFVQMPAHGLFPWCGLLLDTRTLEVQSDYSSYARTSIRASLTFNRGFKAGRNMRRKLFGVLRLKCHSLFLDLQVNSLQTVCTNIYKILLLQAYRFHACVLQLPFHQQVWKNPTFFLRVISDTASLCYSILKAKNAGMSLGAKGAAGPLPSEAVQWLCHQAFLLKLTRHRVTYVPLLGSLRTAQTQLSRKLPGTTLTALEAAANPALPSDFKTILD
In short: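 Modified TRAP assay with extract protein (0.04 μg) from exponentially growing A2780 cells. The enzyme was heat-inactivated at 80 °C, then CX primer was added and 31 PCR cycles were run. Products were quantified by gel phosphorimaging or filter scintillation counting. Agents were first screened against Taq polymerase at 1–50 μM.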

[4] = target: Nucleic Acid; assay: (§1) Affinity constant for binding to duplex DNA; format: functional, Homo sapiens
[5] = species on record: Homo sapiens; assay: Affinity constant for binding to human 22-mer quadruplex; format: functional
[6] = species on record: Homo sapiens; assay: as §1; format: functional, organism-based

| EC50 [3] | Ka [4] | Ka [5] | Ka [6] | SMILES | IC50 [1] | IC50 [2] |
| --- | --- | --- | --- | --- | --- | --- |
| 150 nM |  |  |  | CSc1ccccc1Nc1c2ccc(NC(=O)CCN3CCCC3)cc2nc2cc(NC(=O)CCN3CCCC3)ccc12 | 0.1 µM | 2.5 µM |
| 570 nM |  |  |  | CN(C)CCNc1c2cc(NC(=O)CCN3CCCC3)ccc2nc2ccc(NC(=O)CCN3CCCC3)cc12 | 11 µM | > 25 µM |
| 210 nM |  |  |  | O=C(CCN1CCCC1)Nc1ccc2c(NC3CCCCC3)c3cc(NC(=O)CCN4CCCC4)ccc3nc2c1 | 10 µM | 14 µM |
| 80 nM |  |  |  | CN(C)CCCNc1c2ccc(NC(=O)CCN3CCCC3)cc2nc2ccc(NC(=O)CCN3CCCC3)cc12 | > 25 µM | > 25 µM |
| 170 nM |  |  |  | CN(C)c1ccc(Nc2c3ccc(NC(=O)CCN4CCCC4)cc3nc3ccc(NC(=O)CCN4CCCC4)cc23)cc1 | 7.9 µM | 10 µM |
| 1290 nM |  |  |  | O=C(CCN1CCCC1)Nc1ccc2nc3ccc(NC(=O)CCN4CCCC4)cc3c(Nc3ccccc3)c2c1 | 2.6 µM | 12.5 µM |
| 100 nM |  |  |  | CN(C)c1cccc(Nc2c3ccc(NC(=O)CCN4CCCC4)cc3nc3cc(NC(=O)CCN4CCCC4)ccc23)c1 | 7.9 µM | 2 µM |
| 100 nM |  |  |  | CSc1cccc(Nc2c3ccc(NC(=O)CCN4CCCC4)cc3nc3cc(NC(=O)CCN4CCCC4)ccc23)c1 | 2.8 µM | 1.3 µM |
| 50 nM |  |  |  | O=C(CCN1CCCC1)Nc1ccc2c(NC3CC3)c3ccc(NC(=O)CCN4CCCC4)cc3nc2c1 | 19 µM | > 25 µM |
| 90 nM |  |  |  | O=C(CCN1CCCC1)Nc1ccc2c(NC3CCCCC3)c3ccc(NC(=O)CCN4CCCC4)cc3nc2c1 | 12.5 µM | 2.5 µM |
| 600 nM |  |  |  | CN(C)c1cccc(Nc2c3cc(NC(=O)CCN4CCCC4)ccc3nc3ccc(NC(=O)CCN4CCCC4)cc23)c1 | 3.2 µM | 12.6 µM |
| 1090 nM |  |  |  | Nc1cccc(Nc2c3cc(NC(=O)CCN4CCCC4)ccc3nc3ccc(NC(=O)CCN4CCCC4)cc23)c1 | 6.3 µM | > 25 µM |
| 20 nM |  |  |  | Nc1ccccc1Nc1c2ccc(NC(=O)CCN3CCCC3)cc2nc2cc(NC(=O)CCN3CCCC3)ccc12 | 11 µM | 7.1 µM |
| 66 nM |  |  |  | O=C(CCN1CCCC1)Nc1ccc2c(NCc3cccnc3)c3ccc(NC(=O)CCN4CCCC4)cc3nc2c1 | > 25 µM | > 25 µM |
| 270 nM |  |  |  | CN(C)CCNc1c2ccc(NC(=O)CCN3CCCC3)cc2nc2ccc(NC(=O)CCN3CCCC3)cc12 | > 25 µM | > 25 µM |
| 18 nM | 4900000 M⁻¹ | 57000000 M⁻¹ |  | CN(C)CCNc1c2ccc(NC(=O)CCN3CCCC3)cc2nc2cc(NC(=O)CCN3CCCC3)ccc12 | > 25 µM | > 25 µM |
| 1330 nM |  |  |  | O=C(CCN1CCCC1)Nc1ccc2c(Nc3ccccc3)c3cc(NC(=O)CCN4CCCC4)ccc3nc2c1 | 5.6 µM | 14 µM |
| 50 nM |  |  |  | O=C(CCN1CCCC1)Nc1ccc2c(NCCN3CCCCC3)c3ccc(NC(=O)CCN4CCCC4)cc3nc2c1 | 12.6 µM | 11.2 µM |
| 100 nM |  |  |  | CC(=O)Nc1cccc(Nc2c3ccc(NC(=O)CCN4CCCC4)cc3nc3cc(NC(=O)CCN4CCCC4)ccc23)c1 | > 25 µM | > 25 µM |

| EC50 [3] | Ka [4] | Ka [5] | Ka [6] | SMILES | IC50 [1] | IC50 [2] |
| --- | --- | --- | --- | --- | --- | --- |
| 460 nM |  |  |  | COc1ccc(Nc2c3cc(NC(=O)CCN4CCCC4)ccc3nc3ccc(NC(=O)CCN4CCCC4)cc23)cc1 | 10 µM | 12.6 µM |
| 200 nM |  |  |  | Nc1ccc(Nc2c3cc(NC(=O)CCN4CCCC4)ccc3nc3ccc(NC(=O)CCN4CCCC4)cc23)cc1 | > 25 µM | > 25 µM |
| 60 nM |  |  |  | CN(C)CCCNc1c2ccc(NC(=O)CCN3CCCC3)cc2nc2cc(NC(=O)CCN3CCCC3)ccc12 | > 25 µM | > 25 µM |
| 140 nM |  |  |  | COCCNc1c2ccc(NC(=O)CCN3CCCC3)cc2nc2cc(NC(=O)CCN3CCCC3)ccc12 | 10 µM | 10 µM |
| 74 nM | 500000 M⁻¹ | 16000000 M⁻¹ |  | Nc1ccc(Nc2c3ccc(NC(=O)CCN4CCCC4)cc3nc3cc(NC(=O)CCN4CCCC4)ccc23)cc1 | 25 µM | 25 µM |
| 60 nM |  |  |  | Nc1cccc(Nc2c3ccc(NC(=O)CCN4CCCC4)cc3nc3cc(NC(=O)CCN4CCCC4)ccc23)c1 | 12.6 µM | 12.6 µM |
| 115 nM |  | 16000000 M⁻¹ | 400000 M⁻¹ | CN(C)c1ccc(Nc2c3ccc(NC(=O)CCN4CCCC4)cc3nc3cc(NC(=O)CCN4CCCC4)ccc23)cc1 | 10 µM | 15.8 µM |
| 40 nM |  |  |  | CC(=O)c1ccc(Nc2c3ccc(NC(=O)CCN4CCCC4)cc3nc3cc(NC(=O)CCN4CCCC4)ccc23)cc1 | 3.2 µM | 2.2 µM |
| 210 nM |  |  |  | O=C(CCN1CCCC1)Nc1ccc2c(NC3CCCCCC3)c3ccc(NC(=O)CCN4CCCC4)cc3nc2c1 | 3.2 µM | 3.2 µM |
| 80 nM |  |  |  | Nc1ccc(Nc2c3ccc(NC(=O)CCN4CCCC4)cc3nc3ccc(NC(=O)CCN4CCCC4)cc23)cc1 | > 25 µM | > 25 µM |
| 500 nM |  |  |  | CN(C)c1ccc(Nc2c3cc(NC(=O)CCN4CCCC4)ccc3nc3ccc(NC(=O)CCN4CCCC4)cc23)cc1 | 19 µM | > 25 µM |
| 210 nM |  |  |  | Nc1cccc(Nc2c3ccc(NC(=O)CCN4CCCC4)cc3nc3ccc(NC(=O)CCN4CCCC4)cc23)c1 | 15.8 µM | > 25 µM |
| 2730 nM |  |  |  | COc1cccc(Nc2c3cc(NC(=O)CCN4CCCC4)ccc3nc3ccc(NC(=O)CCN4CCCC4)cc23)c1 | 2.5 µM | 10 µM |
| 1030 nM |  |  |  | O=C(CCN1CCCC1)Nc1ccc2nc3ccc(NC(=O)CCN4CCCC4)cc3c(Nc3ccccc3O)c2c1 | 10 µM | > 25 µM |
| 110 nM |  |  |  | Nc1ccccc1Nc1c2ccc(NC(=O)CCN3CCCC3)cc2nc2ccc(NC(=O)CCN3CCCC3)cc12 | 15.8 µM | > 25 µM |
| 70 nM |  |  |  | O=C(CCN1CCCC1)Nc1ccc2c(Nc3ccc(F)cc3)c3ccc(NC(=O)CCN4CCCC4)cc3nc2c1 | 3.2 µM | 0.5 µM |
| 170 nM |  |  |  | Nc1ccccc1Nc1c2cc(NC(=O)CCN3CCCC3)ccc2nc2ccc(NC(=O)CCN3CCCC3)cc12 | 17.8 µM | > 25 µM |
| 18 nM |  |  |  | CN1CCCC1CCNc1c2ccc(NC(=O)CCN3CCCC3)cc2nc2cc(NC(=O)CCN3CCCC3)ccc12 (stereo unspecified) | > 25 µM | 25 µM |

| SMILES | EC50 [3] | Ka [4] | Ka [5] | Ka [6] | IC50 [1] | IC50 [2] |
| --- | --- | --- | --- | --- | --- | --- |
| O=C(CCN1CCCC1)Nc1ccc2cc3ccc(NC(=O)CCN4CCCC4)cc3nc2c1 | 5200 nM | 1100000 M⁻¹ | 1300000 M⁻¹ |  | 2.6 µM |  |
